Measurements pooled from the literature.
Compare with care: the assays were run in different laboratories.
Cell line: SN12C
Effect on: cell growth or viability

SMILES	test	conditions	endpoint	value
COc1cc(-c2ccc(-c3ccc(C(=N)N)nc3)s2)cc(OC)c1OC			GI50	2050 nM
COc1cccc(Oc2ccccc2NC(=O)CNC(=O)c2cccc3ccccc23)c1	SRB	48 h	GI50	1450 nM
COc1ccc(C(=O)/C=C/c2ccc(Cl)c(Cl)c2)cc1S(N)(=O)=O	SRB	48 h	GI50	1400 nM
Cc1cc(C)n(C(=S)[S][Au][PH](CCCCCC[PH]([Au][S]C(=S)n2nc(C)cc2C)(c2ccccc2)c2ccccc2)(c2ccccc2)c2ccccc2)n1			GI50	479 nM
COc1ccc(-c2ccc(-c3ccc(C(=N)N)nc3)s2)cc1Cl			GI50	1790 nM
S=C([S][Au-][P+](CCCCCC[P+]([Au-][S]C(=S)n1cccn1)(c1ccccc1)c1ccccc1)(c1ccccc1)c1ccccc1)n1cccn1			GI50	1950 nM
CC[C@@]1(O)C(=O)OCc2c1cc1n(c2=O)Cc2cc3ccccc3nc2-1	SRB		GI50	20 nM
COc1ccc(C(=O)/C=C/c2cccc(Br)c2)cc1S(N)(=O)=O	SRB	10 µM	inhibition	179%
